The subject of assay [1] is MCF7. Briefly: Antiproliferative activity against human MCF7 cells assessed as reduction in cell viability after 24 hrs by MTT assay. Type of assay: functional, cell-based. Conditions: for IC50: MCF7, 24 h. The gist of the method: (§1)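 Cells seeded at 4 × 10³/well for 24 h runs and for PC-3, or 2 × 10³/well for MCF-7 and HeLa 48 h runs, and attached overnight. Medium replaced with compound-containing medium for 24 or 48 h. MTT (4 mg mL⁻¹) added for the final 3 h, formazan dissolved in DMSO, absorbance read at 570 nm (reference 660 nm). IC₅₀ calculated from at least three independent experiments in duplicate, mean ± SE.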
Background: Tetrazolium assays rely on reduction of a dye to a coloured formazan, in cell work by metabolically active cells.

For assay [2], the system named is MCF7. Briefly: Antiproliferative activity against human MCF7 cells assessed as reduction in cell viability after 48 hrs by MTT assay. Type of assay: functional, cell-based. The gist of the method:
as §1

For assay [3], the system named is HeLa. The experiment in a line: Antiproliferative activity against human HeLa cells assessed as reduction in cell viability after 24 hrs by MTT assay. It counts as functional, cell-based. The gist of the method: as §1
The subject of assay [4] is HeLa. The experiment in a line: Antiproliferative activity against human HeLa cells assessed as reduction in cell viability after 48 hrs by MTT assay. It counts as functional, cell-based. The gist of the method:
as §1

Assay [5] relates to PC-3. The experiment in a line: Antiproliferative activity against human PC3 cells assessed as reduction in cell viability after 24 hrs by MTT assay. Type of assay: functional, cell-based. Conditions: PC-3, 24 h. The gist of the method:
as §1

For assay [6], the system named is PC-3. The experiment in a line: Antiproliferative activity against human PC3 cells assessed as reduction in cell viability after 48 hrs by MTT assay. The settings on record: PC-3, 48 h. Type of assay: functional, cell-based. In short, it runs like this: as §1
A short description of assay [7]: Cytotoxicity against human HDFa cells assessed as reduction in cell viability after 24 hrs by MTT assay. Type of assay: cell-based. The gist of the method: as §1
Assay [8] in a line: Cytotoxicity against human HDFa cells assessed as reduction in cell viability after 48 hrs by MTT assay. It counts as cell-based. The gist of the method:
as §1

For assay [9], the system named is HeLa. Briefly: Induction of cell cycle arrest in human HeLa cells assessed as accumulation of cells at G0/G1 phase 2.4 to 7.2 uM after 24 hrs by propidium iodide staining based flow cytometric analysis (reference value: 44%). It counts as functional. (In general: In flow cytometry, cells or beads pass a laser one at a time.)
In assay [10] the test system is HeLa. Briefly: Cell cycle arrest in human HeLa cells assessed as reduction in cell population at G2/M phase at 2.4 to 7.2 uM after 24 hrs by propidium iodide staining based flow cytometric analysis. Type of assay: functional.
In assay [11] the test system is HeLa. The experiment in a line: Cell cycle arrest in human HeLa cells assessed as reduction in cell population at S phase at 2.4 to 7.2 uM after 24 hrs by propidium iodide staining based flow cytometric analysis. Type of assay: functional.
Assay [12] concerns MCF7. Briefly: Cytostatic activity against human MCF7 cells measured after 24 hrs by MTT assay. Type of assay: functional, cell-based. The gist of the method:
as §1

For assay [13], the system named is PC-3. Briefly: Cytostatic activity against human PC3 cells measured after 24 hrs by MTT assay. It counts as functional, cell-based. The gist of the method:
as §1

The test system of assay [14] is HeLa. Briefly: Cytostatic activity against human HeLa cells measured after 24 hrs by MTT assay. It counts as functional, cell-based. The gist of the method:
as §1

For assay [15], the system named is HeLa. The experiment in a line: Induction of cell cycle arrest in human HeLa cells assessed as accumulation of cells at G0/G1 phase after 24 hrs by propidium iodide staining based flow cytometric analysis. Type of assay: functional.
Assay [16] has as its system MCF7. The experiment in a line: Induction of cell cycle arrest in human MCF7 cells assessed as accumulation of cells at G0/G1 phase at 2.9 uM after 24 hrs by Propidium iodide staining based flow cytometric analysis (reference value: 47.8 +/- 0.42%). It counts as functional.
For assay [17], the system named is MCF7. The experiment in a line: Induction of cell cycle arrest in human MCF7 cells assessed as accumulation of cells at G0/G1 phase at 8.7 uM after 24 hrs by Propidium iodide staining based flow cytometric analysis (reference value: 47.8 +/- 0.42%). It counts as functional.
The subject of assay [18] is MCF7. Briefly: Induction of cell cycle arrest in human MCF7 cells assessed as accumulation of cells at S phase at 2.9 uM after 24 hrs by Propidium iodide staining based flow cytometric analysis (reference value: 23.75 +/- 1.87%). It counts as functional.
The subject of assay [19] is MCF7. The experiment in a line: Induction of cell cycle arrest in human MCF7 cells assessed as accumulation of cells at S phase at 8.7 uM after 24 hrs by Propidium iodide staining based flow cytometric analysis (reference value: 23.75 +/- 1.87%). It counts as functional.
Assay [20] deals with MCF7. The experiment in a line: Induction of cell cycle arrest in human MCF7 cells assessed as accumulation of cells at G2/M phase at 2.9 uM after 24 hrs by Propidium iodide staining based flow cytometric analysis (reference value: 27 +/- 2.97%). Type of assay: functional.
The subject of assay [21] is MCF7. Briefly: Induction of cell cycle arrest in human MCF7 cells assessed as accumulation of cells at G2/M phase at 8.7 uM after 24 hrs by Propidium iodide staining based flow cytometric analysis (reference value: 27 +/- 2.97%). It counts as functional.
In assay [22] the test system is HeLa. The experiment in a line: Cell cycle arrest in human HeLa cells assessed as accumulation of cells at S phase at 8.7 uM after 24 hrs by propidium iodide staining based flow cytometric analysis. Type of assay: functional.
The subject of assay [23] is HeLa. Briefly: Cell cycle arrest in human HeLa cells assessed as accumulation of cells at G2/M phase at 8.7 uM after 24 hrs by propidium iodide staining based flow cytometric analysis. Type of assay: functional.

Each structure is given as a SMILES string. Active and inactive are the calls of the source. The rule behind the calls is not given here.

As to `CC(=O)c1c(O)c(C)c(O)c2c1OC1=Cc3c(c(C)nn3C)C(=O)[C@]12C`, the IC50 (as a rule, the concentration at which inhibition is half-maximal) in the assay on MCF7 [1] was greater than 10 µM; in the assay on MCF7 [2] (Homo sapiens, MCF7, 48 h), greater than 10 µM; in the assay on HeLa [3], 2.7 µM; with HeLa [4] (Homo sapiens, HeLa, 48 h), 1.2 µM; in the assay with PC-3 [5], greater than 10 µM; with PC-3 [6], greater than 10 µM. In addition, the IC50 in assay [7] and in assay [8] was greater than 10 µM each time. Moreover, the Activity with HeLa [9] is 51 - 65%. For the same compound, the result in the assay on HeLa [10] and with HeLa [11] was Active. Further, the result with MCF7 [12], in the assay with PC-3 [13] and with HeLa [14] was inactive.
Take `CC(=O)c1c(O)c(C)c(O)c2c1OC1=Cc3c(c(C)nn3-c3ccc(C)cc3)C(=O)[C@]12C`: the inhibition entry with MCF7 [1] and in the assay with MCF7 [2] was “inactive” throughout.
As to `CC(=O)c1c(O)c(C)c(O)c2c1OC1=Cc3c(c(C)nn3-c3ccc(Cl)c(Cl)c3)C(=O)[C@]12C`, the inhibition result with MCF7 [1] and with MCF7 [2] was “inactive” in each case.
In the case of `CC(=O)c1c(O)c(C)c(O)c2c1OC1=Cc3c(c(C)nn3-c3ccc(F)cc3)C(=O)[C@]12C`, the inhibition result in the assay with MCF7 [1] and in the assay on MCF7 [2] was “inactive” throughout.
Take `CC(=O)c1c(O)c(C)c(O)c2c1OC1=Cc3c(c(C)nn3-c3ccccc3)C(=O)[C@]12C`: the inhibition entry in the assay with MCF7 [1] and in the assay on MCF7 [2] was “inactive” throughout.
For `COc1ccc(-n2nc(C)c3c2C=C2Oc4c(C(C)=O)c(O)c(C)c(O)c4[C@]2(C)C3=O)cc1`, the inhibition result in the assay on MCF7 [1] and with MCF7 [2] was “inactive” throughout.
`CC(=O)c1c(O)c(C)c(O)c2c1OC1=Cc3c(c(C)nn3C)C(=O)C12C` (racemic): the IC50 is greater than 10 µM in the assay on MCF7 [1]; greater than 10 µM in the assay with MCF7 [2] (Homo sapiens, MCF7, 48 h); 2.7 µM in the assay on HeLa [3]; 1.1 µM in the assay on HeLa [4] (Homo sapiens, HeLa, 48 h); greater than 10 µM with PC-3 [5]; greater than 10 µM in the assay with PC-3 [6]. Moreover, the half-maximal inhibitory concentration (IC50) in assay [7] and in assay [8] was greater than 10 µM throughout. Also, the Activity with HeLa [9] was 51 - 65%; in the assay on HeLa [15] it was “Dose-dependent effect”. Besides, the result in the assay with HeLa [10] and with HeLa [11] was Active. Besides, the result in the assay with MCF7 [12], in the assay on PC-3 [13] and in the assay on HeLa [14] was inactive.
In the case of `CC(=O)c1c(O)c(C)c(O)c2c1OC1=Cc3c(c(C)nn3-c3ccc(C)cc3)C(=O)C12C` (racemic), the inhibition entry with MCF7 [1] and in the assay on MCF7 [2] was “inactive” throughout.
On to `CC(=O)c1c(O)c(C)c(O)c2c1OC1=Cc3c(c(C)nn3-c3ccc(Cl)c(Cl)c3)C(=O)C12C` (racemic), for which the inhibition entry in the assay on MCF7 [1] and with MCF7 [2] was “inactive” in each case.
On to `CC(=O)c1c(O)c(C)c(O)c2c1OC1=Cc3c(c(C)nn3-c3ccc(F)cc3)C(=O)C12C` (racemic), for which the inhibition result with MCF7 [1] and in the assay with MCF7 [2] was “inactive” each time.
As for `CC(=O)c1c(O)c(C)c(O)c2c1OC1=Cc3c(c(C)nn3-c3ccccc3)C(=O)C12C` (racemic), the inhibition entry in the assay on MCF7 [1] and in the assay with MCF7 [2] was “inactive” each time.
Take `COc1ccc(-n2nc(C)c3c2C=C2Oc4c(C(C)=O)c(O)c(C)c(O)c4C2(C)C3=O)cc1` (racemic): the inhibition result in the assay on MCF7 [1] and with MCF7 [2] was “inactive” throughout.
With `CC(=O)c1c(O)c(C)c(O)c2c1OC1=CC(=O)C(C(C)=O)C(=O)C12C` (stereo in doubt; (+)-1) [listing 1 of 2 here], the 50% inhibitory concentration (IC50) in the assay on MCF7 [2] (mcf7) lay within 10 to 75.7 µM; with HeLa [4] (hela), 10 to 23.7 µM. In addition, the Activity with MCF7 [16] is on record as 46%; with MCF7 [17], 50.6%; with MCF7 [18], 23%; in the assay with MCF7 [19], 22.4%; with MCF7 [20], 28.8%; in the assay with MCF7 [21] it was 24.8%.
With `CC(=O)c1c(O)c(C)c(O)c2c1OC1=CC(=O)C(C(C)=O)C(=O)C12C` (stereo in doubt; (+)-1) [listing 2 of 2 here], the outcome in the assay with HeLa [22] and with HeLa [23] was Active.
On to `CC(=O)c1c(O)c(C)c(O)c2c1OC1=CC(=O)C(C(C)=O)C(=O)C12C` (stereo in doubt; (-)-1) [listing 1 of 2 here], for which the IC50 is greater than 10 µM in the assay with MCF7 [1]; greater than 10 µM in the assay on MCF7 [2] (Homo sapiens, MCF7, 48 h); greater than 10 µM in the assay with HeLa [3]; greater than 10 µM in the assay with HeLa [4] (Homo sapiens, HeLa, 48 h); greater than 10 µM with PC-3 [5]; greater than 10 µM in the assay on PC-3 [6]. Further, the IC50 in [7] and in [8] was greater than 10 µM throughout. The Activity came out at 46.95% in the assay with MCF7 [16]; 52.35% in the assay on MCF7 [17]; 22.9% in the assay on MCF7 [18]; 20.6% in the assay on MCF7 [19]; 28.25% in the assay with MCF7 [20]; 24.95% with MCF7 [21].
Take `CC(=O)c1c(O)c(C)c(O)c2c1OC1=CC(=O)C(C(C)=O)C(=O)C12C` (stereo in doubt; (-)-1) [listing 2 of 2 here]: the outcome in the assay on HeLa [22] and in the assay with HeLa [23] was Active.

The values are drawn from ChEMBL document CHEMBL4334455, “Synthesis of Usnic Acid Derivatives and Evaluation of Their Antiproliferative Activity against Cancer Cells” (J Nat Prod, 2019).
